# The list is not random: actives were taken first. Their share in the collection is about 2.5%.
# NPY2 pot ag – human NPY-Y2 potentiation or agonism, primary screen; cells expressing NPY-Y2, potentiator/agonist read-out; P49146; activation, % at 3.6 µM; 220,000 tested, 0.45% active; in the data active = activation above about 27%;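 also: cells stimulated with NPY near EC25 plus isoproterenol at EC100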
# NPY-Y1 antag – antagonists of human neuropeptide Y receptor Y1; P25929; HEK293-CNG Y1 cells, membrane potential fluorescence; NPY at EC95, then isoproterenol; inhibition, % at 3.6 µM; 200,000 tested, 1% active; AID 1040;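 active = inhibition above the campaign mean inhibition of all tested compounds plus 3 SD, cut at about 20% in these data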
# Target sequence (P25929 whole entry, looked up): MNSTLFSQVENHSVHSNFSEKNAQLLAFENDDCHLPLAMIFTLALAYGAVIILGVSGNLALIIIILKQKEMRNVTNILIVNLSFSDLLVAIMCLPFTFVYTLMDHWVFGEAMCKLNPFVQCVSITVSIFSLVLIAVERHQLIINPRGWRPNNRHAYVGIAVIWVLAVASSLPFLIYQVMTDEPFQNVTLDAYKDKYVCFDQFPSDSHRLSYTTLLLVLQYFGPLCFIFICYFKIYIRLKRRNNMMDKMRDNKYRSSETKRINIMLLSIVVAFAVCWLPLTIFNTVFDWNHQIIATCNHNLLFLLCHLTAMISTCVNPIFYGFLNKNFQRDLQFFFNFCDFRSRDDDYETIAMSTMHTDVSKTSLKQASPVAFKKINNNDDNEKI
#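 Material: HEK293 Y1/CNG channel cell line | Also added: NPY (25 nM), isoproterenol (1 µM), Ro 20-1724 (25 µM) | Compound: One concentration, 3.6 µM, in 0.4% DMSO | Schedule: 3 h dye uptake, 1 h room-temperature compound, 45 min post-isoproterenol | Signal: Membrane-potential fluorescent dye readout | Read-out: % inhibition of NPY effect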
# NPY Y2 blocker – NPY-Y2 (human) receptor antagonism | P49146 | NPY-Y2 expressing cells, antagonist mode | inhibition, % at 2.7 µM | 140,000 tested, 0.99% active | AID 793; in the data active = inhibition above about 17%
# Ins promoter up – MIN6 insulin promoter up-regulation; z-score at 5 µM; MIN6 insulin promoter-GFP reporter, high-content imaging; hits give high values; 190,000 tested, 0.3% active;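 active = z-score above 3 at 5 µM with at least 500 cells counted in the well; inconclusive = wells under 500 cells, flagged as cytotoxic or low count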
# Insulin prom inh – TRM-6 insulin promoter activity inhibition; TRM-6 cells, insulin promoter-eGFP reporter, imaging; reporter expression induced with tamoxifen; inhibition, % at 2 µM; 130,000 tested, 0.9% active; AID 1273;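 active = inhibition above the mean plus 3 SD, with well images judged a real hit on visual review, cut at about 60% in these data, passing the limit was not always enough; inconclusive = inhibition over the cutoff but images rejected on review; inactive = inhibition not above the cutoff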
# NPY-Y1 PAM-ag – potentiators or agonists of human neuropeptide Y receptor Y1; activation, % at 3.6 µM; NPY-Y1 expressing cells, potentiator/agonist activation; 220,000 tested, 0.37% active; AID 1304; in the data active = activation above about 33%, passing the limit was not always enough;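 also: cells stimulated with NPY at EC10 then isoproterenol at EC100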
# A number is an active result; i = inactive; ? = inconclusive; nt = no result given.
SMILES,NPY2 pot ag,NPY-Y1 antag,NPY Y2 blocker,Ins promoter up,Insulin prom inh,NPY-Y1 PAM-ag
CCO[C@H]1OC(C(=O)Nc2ccccc2)=C[C@@H](c2ccc(C(F)(F)F)cc2)[C@@H]1CCCO,i,i,nt,i,nt,i
COc1ccc(NC2=Nc3ccccc3N3C2=Nc2c(c(C)nn2-c2ccc(C)cc2)C3c2cccnc2)cc1 (configuration not stated),i,i,i,3.1,i,i
CCCCCCc1cc2cc(-c3nnc(-c4ccccc4O)o3)c(=O)oc2cc1O,i,i,i,7.49,i,i
COc1ccc(-n2c(Cc3cccn3C)nnc2SCC(=O)Nc2cccc(C)c2C)cc1,i,i,i,3,nt,i
O=c1c2c(nc3cc(-c4ccc(F)cc4)[nH]n13)CCC2,i,i,i,i,nt,i
COc1ccc(N(C)S(=O)(=O)c2cccc(C(=O)NC3CCCC3)c2)cc1,i,i,nt,i,i,i
O=C(Nc1ccc(C(=O)N2CCOCC2)cc1)c1cccc([N+](=O)[O-])c1,i,i,nt,i,nt,i
CC(C)CC1=NN(C(=O)c2ccncc2)C(O)(C(F)(F)F)C1 (configuration not stated),i,i,i,i,i,i
CN(C)c1ccc(/C=N/n2c(-c3ccccc3Br)n[nH]c2=S)cc1,i,nt,nt,i,nt,i
Cc1ccc(-n2nnnc2SCC(=O)Nc2ccccc2N2CCCCC2)cc1C,i,47.6,28.0,i,nt,i
Cc1ccc(C2CC(c3ccc(Cl)cc3)=NNC2=O)cc1 (configuration not stated),i,i,i,i,nt,i
CC1C(=NO)C(C)C(c2ccc(N(C)C)cc2)NC1c1ccc(N(C)C)cc1 (configuration not stated),i,i,i,nt,nt,i
CNc1ccc(C(O)(C(F)(F)F)C(F)(F)F)cc1C(O)(C(F)(F)F)C(F)(F)F,58,i,i,i,i,46
O=c1c2ccccc2[nH]c(=S)n1C1CCCCC1,i,i,i,i,i,i
C/C(=N\NC(=O)CCCNc1ccccc1)c1ccncc1,i,i,nt,i,nt,i
CCOC(=O)c1c(C)n(C)c2ccc(O)c(CN(CC)CC)c12,60,i,i,nt,i,70
CCc1c(C(=O)NC2CCCCC2)[nH]c(C)c1C(C)=O,i,i,i,3.9,nt,i
N#Cc1nc(-c2ccco2)oc1N1CCC(Cc2ccccc2)CC1,i,21,20,i,i,i
COCCNS(=O)(=O)c1ccc(OCC(=O)OC)c(Cl)c1,i,i,i,nt,i,i
Cc1ccc(OCc2nnc(SCC(=O)c3ccccc3)n2Cc2ccco2)cc1,i,i,i,i,i,i
CC(Sc1nnc(-c2ccc(O)cc2)o1)C(=O)Nc1cccc2ccccc12 (configuration not stated),i,i,i,i,77,i
COc1ccc(Cn2nnnc2C(c2cccs2)N2CCOCC2)cc1 (configuration not stated),i,i,i,i,100,i
Cc1c(C#N)c(O)n(C)c(=O)c1N=Nc1ccc(S(N)(=O)=O)cc1,i,i,nt,nt,65,i
CC(C)CC(NC(=O)C(CO)NC(=O)C1CCC(=O)N1)C(N)=O (configuration not stated),i,i,nt,i,i,i
CCN(CC)CCn1c(NCc2nc3ccccc3n2Cc2ccccc2)nc2ccccc21,i,22,19,i,i,i
SMILES,NPY2 pot ag,NPY-Y1 antag,NPY Y2 blocker,Ins promoter up,Insulin prom inh,NPY-Y1 PAM-ag
COc1cc2c(cc1OC)C(C)N(C(C)=O)CC2 (configuration not stated),i,i,i,nt,81.0,i
CCOC(=O)c1ccc(-c2ccc(/C=C(\C#N)C(=O)NCc3cccs3)o2)cc1,i,i,17,i,nt,i
O=C1C2ON(c3ccccc3)C(c3ccncc3)C2C(=O)N1c1ccccc1 (configuration not stated),i,i,i,i,72.7,i
CCOc1ccc2nc(-c3ccccc3)[nH]c2c1,i,i,i,i,86,i
CSc1nc(NC(C)=O)nc(C)c1Br,i,i,i,i,i,i
CCOC(=O)N1CCN(CC(O)COCc2ccc(Cl)cc2)CC1 (configuration not stated),i,i,i,i,i,i
COc1ccccc1N1CN(Cc2ccccc2)CNC1=S,i,nt,nt,i,nt,i
CCOC(=O)Cn1c(=O)oc2cc(S(=O)(=O)Nc3c(C)cc(C)cc3C)ccc21,i,i,i,i,nt,38
Cc1ccc(-n2nnnc2SCC(=O)Nc2ccccc2-c2ccccc2)cc1C,i,i,i,i,nt,i
COP(=O)(OC)C(Nc1ccc([N+](=O)[O-])cc1)c1ccccc1 (configuration not stated),i,nt,nt,i,nt,i
COCCN1CN(S(=O)(=O)c2ccccc2)c2nc3ccccc3nc21,i,i,i,3.1,i,i
O=C(CC1C(=O)NCCN1C(=O)Nc1ccc(C(F)(F)F)cc1)Nc1ccc(F)cc1 (configuration not stated),41,nt,nt,i,nt,69
Cc1noc(C)c1COc1ccc(C(=O)NCc2ccccn2)cc1,i,i,i,nt,i,i
CCOC(CNC(=O)Cc1c(C)nc2c(-c3ccccc3)c(C)nn2c1C)OCC,i,i,nt,i,nt,i
C/C(=N/NC(=O)c1cc(-c2cccc([N+](=O)[O-])c2)n[nH]1)c1ccc(Cl)cc1,i,i,i,i,nt,i
COc1ccc(-n2c(=O)[nH]c3c(C(N)=O)nc(C4CCCCC4)nc32)cc1,i,i,nt,i,nt,i
Cc1ccc(OCC(=O)O/N=C(\N)Cc2ccc(Cl)cc2)cc1,i,22,21,i,i,i
COc1ccc(Nc2nc(NCc3ccco3)nc(N/N=C/c3ccc(O)cc3)n2)cc1,i,i,i,i,i,i
Cc1ccccc1N=C(NOCc1ccccc1)c1nonc1N,i,i,i,nt,i,i
Cc1ccc(NC(=S)N2CCSC2c2cccs2)cc1 (configuration not stated),i,i,nt,i,i,i
COc1cccc(CN2CCN(Cc3cccn3-c3cccnc3)CC2CCO)c1 (configuration not stated),i,i,nt,i,i,i
Cc1cc(C)c2nc(NNC(=O)c3ccc(S(=O)(=O)N4CCCCC4)cc3)sc2c1,i,i,i,i,i,i
NS(=O)(=O)c1ccc(NC(=O)C2Cc3ccccc3C(=O)O2)cc1 (configuration not stated),i,i,nt,i,71,i
c1ccc(Oc2ncnc3oc(-c4ccccc4)cc23)cc1,i,i,i,nt,i,i
Cc1cccc2sc(NNC(=O)c3ccc4c(c3)OCCO4)nc12,i,i,i,3.4,i,i
COc1ccc(C(NC(=O)C(C)C)c2c(O)ccc3ccccc23)cc1OC (configuration not stated),i,i,i,i,nt,i
CC(C)OC(=O)/C(=C\c1ccc2c(c1)c1ccccc1n2C)NC(=O)c1ccccc1,i,23,i,nt,i,i
O=C(NNC(=O)C1CC1c1ccccc1)Nc1cccc(Cl)c1 (configuration not stated),i,i,i,i,nt,i
Cc1ccc(C(=O)C2=C(O)C(=O)N(c3ncccn3)C2c2ccc(Cl)cc2)o1 (configuration not stated),i,i,i,nt,80,i
COc1ccc(CN2CCC(CO)(Cc3ccccc3)CC2)cc1Cn1cccn1,i,21.4,nt,i,nt,i
